Drawing on ChEMBL document CHEMBL1128679, “Molecular similarity from atomic electrostatic multipole comparisons. Application to anti-HIV drugs” (J Med Chem, 1995), this text covers EC50 and SI for 7 molecules.

A word on the EC50: it is the midpoint of the concentration-response curve. Lower therefore signals higher potency in that assay.

The test system of assay [1] is AIK-T4. Description: Ability to prevent HIV-1 induced T4 cell killing and HIV-1 replication. Format: functional, cell-based. The note with it: Homo sapiens.
Assay [2] is described as follows: Similarity index (SI) value of the compound. Format: functional. The essentials: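 Computed by comparing atomic electrostatic multipoles at the atomic centres of the molecule pair. Molecule B is rotated and translated against the other by quasi-Newton minimization, using numerical first and second derivatives, with the Hessian updated after every move of B. R is replaced by R + 10^-4 to avoid division by zero. The procedure is repeated to obtain E_B.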

`COc1cc(-c2ccc(/N=N/c3ccc4c(S(=O)(=O)O)cc(S(=O)(=O)O)c(N)c4c3O)c(OC)c2)ccc1/N=N/c1ccc2c(S(=O)(=O)O)cc(S(=O)(=O)O)c(N)c2c1O` [CHICAGO SKY BLUE SODIUM] gave an EC50 in assay [1] of 4.8 µM. Besides, the SI in assay [2] came out at 0.4.

Molecule `O=S(=O)(O)c1cc(/N=N/c2cc(S(=O)(=O)O)c3cccnc3c2O)ccc1/C=C/c1ccc(/N=N/c2cc(S(=O)(=O)O)c3cccnc3c2O)cc1S(=O)(=O)O` gave a 50% effective concentration (EC50) in assay [1] of 1.3 µM. This molecule registered an SI in assay [2] of 0.

The molecule `COc1cc(-c2ccc(/N=N/c3ccc4c(S(=O)(=O)O)ccc(S(=O)(=O)O)c4c3N)c(OC)c2)ccc1/N=N/c1ccc2c(S(=O)(=O)O)ccc(S(=O)(=O)O)c2c1N` yielded a concentration giving a half-maximal response (EC50) in assay [1] of 13.8 µM. Further, the SI in assay [2] stood at 0.5.

The molecule `O=C(O)c1cc(O)cc(O)c1/N=N/c1ccc(/C=C/c2ccc(/N=N/c3c(O)cc(O)cc3C(=O)O)cc2S(=O)(=O)O)c(S(=O)(=O)O)c1` returned an EC50 in assay [1] of 1.4 µM. For the same molecule, the SI in assay [2] was 0.16.

Take `O=S(=O)(O)c1cc(/N=N/c2ccc3cccnc3c2O)ccc1/C=C/c1ccc(/N=N/c2ccc3cccnc3c2O)cc1S(=O)(=O)O`: the response in assay [1] was half-maximal at 6.4 µM (EC50). In addition, the SI in assay [2] is 0.45.

Turning to `Nc1cc(N)c(/N=N/c2ccc(/C=C/c3ccc(/N=N/c4c(N)cc(N)cc4C(=O)O)cc3S(=O)(=O)O)c(S(=O)(=O)O)c2)c(C(=O)O)c1`, in assay [1], the 50% effective concentration (EC50) was 31 µM. Further, the SI in assay [2] came to 0.69.

With `Nc1c(S(=O)(=O)O)cc2cc(S(=O)(=O)O)ccc2c1/N=N/c1ccc(/C=C/c2ccc(/N=N/c3c(N)c(S(=O)(=O)O)cc4cc(S(=O)(=O)O)ccc34)cc2S(=O)(=O)O)c(S(=O)(=O)O)c1`, a half-maximal effect in assay [1] (EC50) was put at 2.9 µM. The same molecule displayed an SI in assay [2] of 0.31.
